{
  "source": "ChEMBL document CHEMBL5705904",
  "about": "(N Engl J Med, 2016)",
  "key": {"[1]": {"experiment": "AUC(0 to 24 hrs) in human at 175 mg, po administered for 8 days by LC-MS/MS analysis", "format": "ADME, organism-based", "details": "in vivo, time 8 day", "how_it_was_run": "(§1)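 Steady-state plasma sampling on cycle 1 day 8 in patients, predose and 0.25, 0.5, 0.75, 1, 2, 4 and 6 h post-dose, into lithium heparin. Plasma was stored at -80°C. Drug was quantified by validated LC-MS/MS against a stable labeled internal standard, using only values at or above LLOQ and nominal sampling times.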"}, "[2]": {"experiment": "AUC(0 to 24 hrs) in human at 100 mg, po administered for 8 days by LC-MS/MS analysis", "format": "ADME, organism-based", "details": "in vivo, time 8 day", "how_it_was_run": "as §1"}, "[3]": {"molecular_target": "Tyrosine-protein kinase HCK (Homo sapiens, UniProt P08631)", "sequence (P08631 whole entry)": "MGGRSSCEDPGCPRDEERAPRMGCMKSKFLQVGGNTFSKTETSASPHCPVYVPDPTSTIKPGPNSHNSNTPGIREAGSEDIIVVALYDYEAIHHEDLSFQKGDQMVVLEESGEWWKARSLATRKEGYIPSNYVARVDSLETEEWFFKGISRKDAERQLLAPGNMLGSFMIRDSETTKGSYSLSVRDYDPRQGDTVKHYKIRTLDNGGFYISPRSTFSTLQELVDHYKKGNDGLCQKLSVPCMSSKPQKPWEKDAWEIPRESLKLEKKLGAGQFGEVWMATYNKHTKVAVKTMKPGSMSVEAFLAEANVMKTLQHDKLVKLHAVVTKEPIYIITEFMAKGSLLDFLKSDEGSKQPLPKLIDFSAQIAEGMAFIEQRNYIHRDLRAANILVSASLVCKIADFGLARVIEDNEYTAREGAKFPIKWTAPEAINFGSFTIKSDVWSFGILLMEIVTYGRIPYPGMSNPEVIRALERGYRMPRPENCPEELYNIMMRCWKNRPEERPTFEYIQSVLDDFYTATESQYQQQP", "experiment": "Inhibition of recombinant HCK (unknown origin) preincubated for 1 hr in presence of ATP by Z-Lyte assay", "how_it_was_run": "(§2)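 Recombinant kinase activity was measured by Z'-LYTE with ATP at each enzyme's Km. Inhibitor came from a 10 mM DMSO stock and was tested at 10 concentrations. Compound was preincubated with kinase for 1 h before ATP addition started the reaction, for about 2 h total compound-kinase exposure. IC50 is from 2–3 independent experiments.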"}, "[4]": {"experiment": "AUC(0 to 6 hrs) in human at 100 mg, po BID administered for 8 days by LC-MS/MS analysis", "format": "ADME, organism-based", "details": "in vivo, time 8 day", "how_it_was_run": "as §1"}, "[5]": {"experiment": "Half life in human at 100 mg, po administered for 8 days by LC-MS/MS analysis", "format": "ADME, organism-based", "details": "in vivo, time 8 day", "how_it_was_run": "as §1"}, "[6]": {"experiment": "Tmax in human at 400 mg, po administered for 8 days by LC-MS/MS analysis", "format": "ADME, organism-based", "details": "in vivo, time 8 day", "how_it_was_run": "(§3)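 Patient plasma sampled on cycle 1 day 8 at predose and 0.25, 0.5, 0.75, 1, 2, 4 and 6 h post-dose, in lithium heparin. […] Tmax read directly from each individual's data; summarized descriptively.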"}, "[7]": {"experiment": "AUC(0 to infinity) in human at 100 mg, po BID administered for 8 days by LC-MS/MS analysis", "format": "ADME, organism-based", "details": "in vivo, time 8 day", "how_it_was_run": "as §1"}, "[8]": {"experiment": "AUC(0 to 12 hrs) in human at 100 mg, po BID administered for 8 days by LC-MS/MS analysis", "format": "ADME, organism-based", "details": "in vivo, time 8 day", "how_it_was_run": "as §1"}, "[9]": {"molecular_target": "Tyrosine-protein kinase Lck (Homo sapiens, UniProt P06239)", "sequence (P06239 whole entry)": "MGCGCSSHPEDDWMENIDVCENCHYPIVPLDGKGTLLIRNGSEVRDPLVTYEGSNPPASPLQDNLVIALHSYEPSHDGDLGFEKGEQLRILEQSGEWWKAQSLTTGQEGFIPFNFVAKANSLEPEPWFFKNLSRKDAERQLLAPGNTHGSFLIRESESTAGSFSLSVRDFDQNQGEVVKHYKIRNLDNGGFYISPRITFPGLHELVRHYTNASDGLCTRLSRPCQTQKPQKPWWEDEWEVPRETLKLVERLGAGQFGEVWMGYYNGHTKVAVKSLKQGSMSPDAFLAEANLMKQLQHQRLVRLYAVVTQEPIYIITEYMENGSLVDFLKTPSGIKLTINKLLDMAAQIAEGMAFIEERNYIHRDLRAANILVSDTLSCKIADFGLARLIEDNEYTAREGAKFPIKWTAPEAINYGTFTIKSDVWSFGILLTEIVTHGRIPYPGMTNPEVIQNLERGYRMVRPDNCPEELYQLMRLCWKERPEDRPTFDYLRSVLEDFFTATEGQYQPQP", "experiment": "Inhibition of recombinant LCK (unknown origin) preincubated for 1 hr […] by Z-Lyte assay", "how_it_was_run": "as §2"}, "[10]": {"experiment": "Half life in human at 400 mg, po administered for 8 days by LC-MS/MS analysis", "format": "ADME, organism-based", "details": "in vivo, time 8 day", "how_it_was_run": "as §1"}, "[11]": {"experiment": "Apparent volume of distribution during terminal phase in human at 400 mg, po administered for 8 days by LC-MS/MS analysis", "format": "ADME, organism-based", "details": "in vivo, time 8 day, read-out: Vz/F", "how_it_was_run": "as §1"}, "[12]": {"experiment": "Tmax in human at 100 mg, po BID administered for 8 days by LC-MS/MS analysis", "format": "ADME, organism-based", "details": "in vivo, time 8 day", "how_it_was_run": "as §3"}, "[13]": {"experiment": "AUC(0 to infinity) in human at 175 mg, po administered for 8 days by LC-MS/MS analysis", "format": "ADME, organism-based", "details": "in vivo, time 8 day", "how_it_was_run": "as §1"}, "[14]": {"experiment": "Apparent oral clearance in human at 100 mg, po administered for 8 days by LC-MS/MS analysis", "format": "ADME, organism-based", "details": "in vivo, time 8 day", "how_it_was_run": "as §1"}, "[15]": {"molecular_target": "Tyrosine-protein kinase Fyn (Homo sapiens, UniProt P06241)", "sequence (P06241 whole entry)": "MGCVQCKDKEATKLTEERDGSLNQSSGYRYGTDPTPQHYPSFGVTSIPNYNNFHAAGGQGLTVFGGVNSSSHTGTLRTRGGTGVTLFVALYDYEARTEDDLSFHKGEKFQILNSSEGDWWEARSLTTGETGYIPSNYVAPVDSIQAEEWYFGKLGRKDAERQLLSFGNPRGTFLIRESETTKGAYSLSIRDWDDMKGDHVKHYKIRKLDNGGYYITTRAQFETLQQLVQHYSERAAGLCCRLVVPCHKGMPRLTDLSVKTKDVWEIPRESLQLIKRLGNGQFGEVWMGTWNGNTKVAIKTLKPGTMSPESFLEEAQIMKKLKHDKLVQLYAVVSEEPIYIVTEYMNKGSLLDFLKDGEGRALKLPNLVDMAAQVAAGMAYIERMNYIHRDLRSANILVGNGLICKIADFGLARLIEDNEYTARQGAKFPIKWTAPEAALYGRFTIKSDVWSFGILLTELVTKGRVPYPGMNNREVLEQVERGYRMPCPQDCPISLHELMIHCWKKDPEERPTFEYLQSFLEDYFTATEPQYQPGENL", "experiment": "Inhibition of recombinant FYN (unknown origin) preincubated for 1 hr […] by Z-Lyte assay", "how_it_was_run": "as §2"}, "[16]": {"experiment": "Terminal elimination half life in human at 100 mg, po administered for 8 days by LC-MS/MS analysis", "format": "ADME, organism-based", "details": "in vivo, time 8 day, read-out: LambdaZ (converted)"}, "[17]": {"experiment": "AUC(0 to infinity) in human at 100 mg, po administered for 8 days by LC-MS/MS analysis", "format": "ADME, organism-based", "details": "in vivo, time 8 day", "how_it_was_run": "as §1"}, "[18]": {"experiment": "Tmax in human at 175 mg, po administered for 8 days by LC-MS/MS analysis", "format": "ADME, organism-based", "details": "in vivo, time 8 day", "how_it_was_run": "as §3"}, "[19]": {"experiment": "Terminal elimination half life in human at 400 mg, po administered for 8 days by LC-MS/MS analysis", "format": "ADME, organism-based", "details": "in vivo, time 8 day, read-out: LambdaZ (converted)"}, "[20]": {"experiment": "Half life in human at 175 mg, po administered for 8 days by LC-MS/MS analysis", "format": "ADME, organism-based", "details": "in vivo, time 8 day", "how_it_was_run": "as §1"}, "[21]": {"molecular_target": "T1, Tyrosine-protein kinase TXK (Homo sapiens, UniProt P42681)", "T1 sequence (P42681 whole entry)": "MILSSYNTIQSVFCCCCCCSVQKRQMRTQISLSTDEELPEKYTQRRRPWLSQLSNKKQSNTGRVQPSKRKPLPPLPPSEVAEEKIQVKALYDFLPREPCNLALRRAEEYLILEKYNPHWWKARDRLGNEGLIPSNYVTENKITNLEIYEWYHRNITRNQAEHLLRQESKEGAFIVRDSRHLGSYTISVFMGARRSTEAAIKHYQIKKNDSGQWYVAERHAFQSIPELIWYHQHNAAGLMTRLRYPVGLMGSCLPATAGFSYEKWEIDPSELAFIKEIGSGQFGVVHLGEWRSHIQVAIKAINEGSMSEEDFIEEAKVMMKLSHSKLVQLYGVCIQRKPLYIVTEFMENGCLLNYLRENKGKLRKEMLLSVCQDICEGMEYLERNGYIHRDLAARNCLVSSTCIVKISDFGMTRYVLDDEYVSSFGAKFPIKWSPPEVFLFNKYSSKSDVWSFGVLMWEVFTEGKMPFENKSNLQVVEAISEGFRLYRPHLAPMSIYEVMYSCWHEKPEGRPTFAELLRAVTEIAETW", "experiment": "Inhibition of recombinant TXK (unknown origin) preincubated for 1 hr in presence of ATP by Z-Lyte assay"}, "[22]": {"experiment": "Tmax in human at 250 mg, po administered for 8 days by LC-MS/MS analysis", "format": "ADME, organism-based", "details": "in vivo, time 8 day", "how_it_was_run": "as §3"}, "[23]": {"experiment": "Cmax in human at 400 mg, po administered for 8 days by LC-MS/MS analysis", "format": "ADME, organism-based", "details": "in vivo, time 8 day", "how_it_was_run": "as §1"}, "[24]": {"experiment": "Half life in human at 100 mg, po BID administered for 8 days by LC-MS/MS analysis", "format": "ADME, organism-based", "details": "in vivo, time 8 day", "how_it_was_run": "as §1"}, "[25]": {"molecular_target": "Tyrosine-protein kinase BTK (Homo sapiens) (UniProt Q06187)", "sequence (Q06187 whole entry)": "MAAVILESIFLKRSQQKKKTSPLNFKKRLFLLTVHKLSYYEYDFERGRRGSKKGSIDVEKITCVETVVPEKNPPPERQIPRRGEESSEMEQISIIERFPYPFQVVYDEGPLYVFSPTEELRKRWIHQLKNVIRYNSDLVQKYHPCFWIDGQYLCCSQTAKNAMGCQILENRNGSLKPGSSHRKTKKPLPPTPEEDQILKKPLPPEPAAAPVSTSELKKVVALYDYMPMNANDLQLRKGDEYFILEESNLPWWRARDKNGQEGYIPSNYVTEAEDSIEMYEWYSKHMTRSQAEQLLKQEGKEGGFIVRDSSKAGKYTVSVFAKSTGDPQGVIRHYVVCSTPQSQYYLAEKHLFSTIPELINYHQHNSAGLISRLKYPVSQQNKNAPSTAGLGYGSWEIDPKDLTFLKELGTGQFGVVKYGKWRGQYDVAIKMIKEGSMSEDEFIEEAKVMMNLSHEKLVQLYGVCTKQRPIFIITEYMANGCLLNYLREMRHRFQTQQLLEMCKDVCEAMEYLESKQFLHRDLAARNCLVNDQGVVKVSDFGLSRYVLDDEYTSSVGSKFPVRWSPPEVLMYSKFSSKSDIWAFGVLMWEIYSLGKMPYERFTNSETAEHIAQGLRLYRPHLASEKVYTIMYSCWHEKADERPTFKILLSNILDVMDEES", "details": "Platelet, dose 25-1000 nM, time 30.0 min"}, "[26]": {"experiment": "AUC(0 to 6 hrs) in human at 175 mg, po administered for 8 days by LC-MS/MS analysis", "format": "ADME, organism-based", "details": "in vivo, time 8 day", "how_it_was_run": "as §1"}, "[27]": {"experiment": "AUC(0 to 12 hrs) in human at 400 mg, po administered for 8 days by LC-MS/MS analysis", "format": "ADME, organism-based", "details": "in vivo, time 8 day", "how_it_was_run": "as §1"}, "[28]": {"experiment": "AUC(0 to 12 hrs) in human at 100 mg, po administered for 8 days by LC-MS/MS analysis", "format": "ADME, organism-based", "details": "in vivo, time 8 day", "how_it_was_run": "as §1"}, "[29]": {"experiment": "Cmax in human at 100 mg, po BID administered for 8 days by LC-MS/MS analysis", "format": "ADME, organism-based", "details": "in vivo, time 8 day", "how_it_was_run": "as §1"}, "[30]": {"experiment": "Apparent oral clearance in human at 100 mg, po BID administered for 8 days by LC-MS/MS analysis", "format": "ADME, organism-based", "details": "in vivo, time 8 day", "how_it_was_run": "as §1"}, "[31]": {"experiment": "AUC(0 to 24 hrs) in human at 100 mg, po BID administered for 8 days by LC-MS/MS analysis", "format": "ADME, organism-based", "details": "in vivo, time 8 day", "how_it_was_run": "as §1"}},
  "note": "The source made the active and inactive calls. No cut-off for these calls is given here.",
  "data": [
    {"smiles": "CC#CC(=O)N1CCC[C@H]1c1nc(-c2ccc(C(=O)Nc3ccccn3)cc2)c2c(N)nccn12", "note": "[ACALABRUTINIB]", "values": [
      {"measurement": "AUC at 192 h", "setting": "[1]", "result": 1160, "unit": "ng·h/mL"},
      {"measurement": "AUC at 192 h", "setting": "[2]", "result": 603, "unit": "ng·h/mL"},
      {"measurement": "IC50", "setting": "[3]", "result": "> 1000", "unit": "nM"},
      {"measurement": "AUC at 192 h", "setting": "[4]", "result": 826, "unit": "ng·h/mL"},
      {"measurement": "half-life", "setting": "[5]", "result": 1.16, "unit": "h"},
      {"measurement": "Tmax", "setting": "[6]", "result": 0.92, "unit": "h"},
      {"measurement": "AUC(0-inf)", "setting": "[7]", "result": 927, "unit": "ng·h/mL"},
      {"measurement": "AUC at 192 h", "setting": "[8]", "result": 926, "unit": "ng·h/mL"},
      {"measurement": "IC50", "setting": "[9]", "result": "> 1000", "unit": "nM"},
      {"measurement": "half-life", "setting": "[10]", "result": 1.39, "unit": "h"},
      {"measurement": "Vd/F", "setting": "[11]", "result": 677, "unit": "L"},
      {"measurement": "Tmax", "setting": "[12]", "result": 1, "unit": "h"},
      {"measurement": "AUC(0-inf)", "setting": "[13]", "result": 1160, "unit": "ng·h/mL"},
      {"measurement": "CL/F", "setting": "[14]", "result": 3000, "unit": "mL/min"},
      {"measurement": "IC50", "setting": "[15]", "result": "> 1000", "unit": "nM"},
      {"measurement": "k el at 192 h", "setting": "[16]", "result": 0.00017, "unit": "s⁻¹"},
      {"measurement": "AUC(0-inf)", "setting": "[17]", "result": 603, "unit": "ng·h/mL"},
      {"measurement": "Tmax", "setting": "[18]", "result": 0.64, "unit": "h"},
      {"measurement": "k el at 192 h", "setting": "[19]", "result": 0.000161, "unit": "s⁻¹"},
      {"measurement": "half-life", "setting": "[20]", "result": 1.02, "unit": "h"},
      {"measurement": "IC50", "setting": "[21]", "result": 368, "unit": "nM"},
      {"measurement": "Tmax", "setting": "[22]", "result": 1.1, "unit": "h"},
      {"measurement": "Cmax", "setting": "[23]", "result": 902, "unit": "ng/mL"},
      {"measurement": "half-life", "setting": "[24]", "result": 1.13, "unit": "h"},
      {"measurement": "inhibition", "setting": "[25]", "result": "inactive"},
      {"measurement": "AUC at 192 h", "setting": "[26]", "result": 1140, "unit": "ng·h/mL"},
      {"measurement": "AUC at 192 h", "setting": "[27]", "result": 1850, "unit": "ng·h/mL"},
      {"measurement": "AUC at 192 h", "setting": "[28]", "result": 602, "unit": "ng·h/mL"},
      {"measurement": "Cmax", "setting": "[29]", "result": 827, "unit": "ng/mL"},
      {"measurement": "CL/F", "setting": "[30]", "result": 2750, "unit": "mL/min"},
      {"measurement": "AUC at 192 h", "setting": "[31]", "result": 1850, "unit": "ng·h/mL"}
    ]}
  ]
}
